Blank lines part the entries; values can stand above or below the compound they belong to.
Legend:
[1] = target: T1, G protein-coupled receptor kinase 3 (Homo sapiens) (UniProt P35626); experiment: Inhibition of human recombinant BARK2 at 500 nM in presence of ATP by radiometric assay relative to control
T1 sequence (whole entry): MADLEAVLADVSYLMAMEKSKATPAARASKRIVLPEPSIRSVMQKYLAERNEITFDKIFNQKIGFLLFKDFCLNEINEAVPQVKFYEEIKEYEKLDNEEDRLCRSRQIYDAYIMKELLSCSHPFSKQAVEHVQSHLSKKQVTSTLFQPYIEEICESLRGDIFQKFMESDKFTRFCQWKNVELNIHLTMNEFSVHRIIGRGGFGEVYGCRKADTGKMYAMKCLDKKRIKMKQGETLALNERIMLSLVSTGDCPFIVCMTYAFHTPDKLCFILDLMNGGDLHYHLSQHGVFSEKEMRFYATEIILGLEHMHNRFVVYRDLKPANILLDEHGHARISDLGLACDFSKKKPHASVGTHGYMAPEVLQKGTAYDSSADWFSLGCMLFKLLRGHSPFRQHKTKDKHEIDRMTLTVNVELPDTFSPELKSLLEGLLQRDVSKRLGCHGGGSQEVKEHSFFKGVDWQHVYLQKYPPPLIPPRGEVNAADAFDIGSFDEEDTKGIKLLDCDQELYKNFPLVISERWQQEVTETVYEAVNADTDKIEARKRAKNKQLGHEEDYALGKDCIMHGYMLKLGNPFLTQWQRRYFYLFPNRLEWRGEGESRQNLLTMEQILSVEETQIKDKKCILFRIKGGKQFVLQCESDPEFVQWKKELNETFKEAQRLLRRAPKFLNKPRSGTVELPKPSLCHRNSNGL
In short: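 Part of a radiometric in vitro activity panel of 327 recombinant human kinases. Each kinase was tested in duplicate at one inhibitor concentration. Activity remaining was expressed as a percentage of the vehicle control, and percent inhibition was taken as 100 minus that value.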

[2] = target: T2, Mitogen-activated protein kinase kinase kinase 2 (Homo sapiens) (UniProt Q9Y2U5); experiment: Inhibition of human recombinant MAP3K2 at 500 nM related to control ULK1
T2 sequence (whole entry): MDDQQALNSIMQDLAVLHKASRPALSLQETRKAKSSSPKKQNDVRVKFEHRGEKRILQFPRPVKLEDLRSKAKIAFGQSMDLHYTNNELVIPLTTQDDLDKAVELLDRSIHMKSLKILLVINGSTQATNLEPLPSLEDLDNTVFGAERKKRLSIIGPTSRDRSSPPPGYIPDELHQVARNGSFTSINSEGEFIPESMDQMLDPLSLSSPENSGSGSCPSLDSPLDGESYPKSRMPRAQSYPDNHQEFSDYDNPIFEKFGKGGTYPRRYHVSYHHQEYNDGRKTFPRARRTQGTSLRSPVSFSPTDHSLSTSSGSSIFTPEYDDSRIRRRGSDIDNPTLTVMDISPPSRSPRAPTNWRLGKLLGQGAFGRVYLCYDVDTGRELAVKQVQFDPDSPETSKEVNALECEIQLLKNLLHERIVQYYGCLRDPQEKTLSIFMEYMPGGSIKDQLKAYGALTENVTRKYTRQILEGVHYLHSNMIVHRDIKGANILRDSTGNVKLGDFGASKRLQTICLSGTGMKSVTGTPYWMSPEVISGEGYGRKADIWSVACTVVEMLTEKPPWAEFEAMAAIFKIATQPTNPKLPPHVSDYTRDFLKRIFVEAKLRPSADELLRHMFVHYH

[3] = target: Myosin light chain kinase, smooth muscle (Homo sapiens) (UniProt Q15746); experiment: Inhibition of human recombinant smMLCK at 500 nM related to control ULK1
Sequence of Myosin light chain kinase, smooth muscle (Homo sapiens) (Q15746 whole entry): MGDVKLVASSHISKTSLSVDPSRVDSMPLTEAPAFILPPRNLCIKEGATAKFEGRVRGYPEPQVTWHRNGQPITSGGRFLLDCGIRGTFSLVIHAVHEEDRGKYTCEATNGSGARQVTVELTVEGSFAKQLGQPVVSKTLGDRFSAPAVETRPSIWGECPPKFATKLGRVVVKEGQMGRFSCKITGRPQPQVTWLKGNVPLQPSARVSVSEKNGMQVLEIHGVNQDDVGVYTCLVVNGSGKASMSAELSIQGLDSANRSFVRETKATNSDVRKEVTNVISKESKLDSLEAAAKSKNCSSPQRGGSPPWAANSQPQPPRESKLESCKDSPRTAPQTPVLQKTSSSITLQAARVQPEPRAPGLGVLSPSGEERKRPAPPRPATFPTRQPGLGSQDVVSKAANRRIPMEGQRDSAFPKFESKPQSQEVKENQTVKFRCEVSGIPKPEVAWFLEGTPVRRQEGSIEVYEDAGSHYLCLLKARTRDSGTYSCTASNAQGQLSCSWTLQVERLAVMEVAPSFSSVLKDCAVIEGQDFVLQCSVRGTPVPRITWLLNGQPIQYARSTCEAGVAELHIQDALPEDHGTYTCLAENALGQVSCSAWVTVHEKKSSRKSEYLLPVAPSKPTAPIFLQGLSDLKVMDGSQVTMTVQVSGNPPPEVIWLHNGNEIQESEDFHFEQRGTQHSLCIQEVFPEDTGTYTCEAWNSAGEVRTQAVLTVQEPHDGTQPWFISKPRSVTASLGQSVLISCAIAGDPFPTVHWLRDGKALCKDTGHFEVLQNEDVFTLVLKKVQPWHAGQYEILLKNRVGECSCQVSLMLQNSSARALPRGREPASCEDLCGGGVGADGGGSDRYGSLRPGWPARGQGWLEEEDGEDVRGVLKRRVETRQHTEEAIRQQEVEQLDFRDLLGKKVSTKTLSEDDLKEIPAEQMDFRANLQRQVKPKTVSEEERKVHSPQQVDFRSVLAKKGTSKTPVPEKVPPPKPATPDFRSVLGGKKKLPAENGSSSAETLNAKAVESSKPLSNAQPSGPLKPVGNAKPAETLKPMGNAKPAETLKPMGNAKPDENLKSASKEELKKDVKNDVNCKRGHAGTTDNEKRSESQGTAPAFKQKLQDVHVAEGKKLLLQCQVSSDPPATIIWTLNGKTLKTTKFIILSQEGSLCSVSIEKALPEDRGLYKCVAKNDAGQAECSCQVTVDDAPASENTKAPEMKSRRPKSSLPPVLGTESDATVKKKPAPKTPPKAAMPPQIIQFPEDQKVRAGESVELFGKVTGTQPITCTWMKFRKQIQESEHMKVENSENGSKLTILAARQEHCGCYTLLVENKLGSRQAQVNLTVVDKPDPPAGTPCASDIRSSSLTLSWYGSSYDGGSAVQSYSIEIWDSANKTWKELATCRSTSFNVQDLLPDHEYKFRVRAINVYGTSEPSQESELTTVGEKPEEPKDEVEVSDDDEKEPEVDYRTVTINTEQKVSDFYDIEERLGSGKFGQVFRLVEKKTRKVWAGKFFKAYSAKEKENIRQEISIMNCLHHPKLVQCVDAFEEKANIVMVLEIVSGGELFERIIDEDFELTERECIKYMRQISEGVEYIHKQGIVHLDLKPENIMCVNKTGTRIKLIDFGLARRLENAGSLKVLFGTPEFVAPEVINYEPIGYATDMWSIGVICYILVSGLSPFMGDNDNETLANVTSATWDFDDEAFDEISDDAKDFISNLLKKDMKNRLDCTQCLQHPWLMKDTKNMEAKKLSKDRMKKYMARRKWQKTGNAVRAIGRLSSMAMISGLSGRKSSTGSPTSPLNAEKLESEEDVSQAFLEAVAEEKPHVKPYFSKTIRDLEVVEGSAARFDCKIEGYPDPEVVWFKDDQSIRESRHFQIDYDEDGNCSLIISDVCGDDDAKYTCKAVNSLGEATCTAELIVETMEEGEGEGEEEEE

[4] = target: T3, Tribbles homolog 2 (Homo sapiens) (UniProt Q92519); experiment: Inhibition of human recombinant Trb2 at 15 nM in presence of ATP by radiometric assay relative to control
T3 sequence (whole entry): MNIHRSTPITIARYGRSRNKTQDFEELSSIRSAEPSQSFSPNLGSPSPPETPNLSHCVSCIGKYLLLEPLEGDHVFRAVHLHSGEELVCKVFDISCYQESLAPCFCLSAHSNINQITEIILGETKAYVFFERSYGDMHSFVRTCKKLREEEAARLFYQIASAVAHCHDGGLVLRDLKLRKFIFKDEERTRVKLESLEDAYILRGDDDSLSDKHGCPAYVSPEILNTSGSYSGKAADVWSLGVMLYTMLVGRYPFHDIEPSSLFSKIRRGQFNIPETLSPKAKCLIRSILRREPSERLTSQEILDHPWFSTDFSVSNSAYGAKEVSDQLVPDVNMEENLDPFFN

[5] = target: Tyrosine-protein kinase HCK (Homo sapiens) (UniProt P08631); experiment: Inhibition of human recombinant HCK at 15 nM in presence of ATP by radiometric assay relative to control
Sequence of Tyrosine-protein kinase HCK (Homo sapiens) (P08631 2-526 limits assumed): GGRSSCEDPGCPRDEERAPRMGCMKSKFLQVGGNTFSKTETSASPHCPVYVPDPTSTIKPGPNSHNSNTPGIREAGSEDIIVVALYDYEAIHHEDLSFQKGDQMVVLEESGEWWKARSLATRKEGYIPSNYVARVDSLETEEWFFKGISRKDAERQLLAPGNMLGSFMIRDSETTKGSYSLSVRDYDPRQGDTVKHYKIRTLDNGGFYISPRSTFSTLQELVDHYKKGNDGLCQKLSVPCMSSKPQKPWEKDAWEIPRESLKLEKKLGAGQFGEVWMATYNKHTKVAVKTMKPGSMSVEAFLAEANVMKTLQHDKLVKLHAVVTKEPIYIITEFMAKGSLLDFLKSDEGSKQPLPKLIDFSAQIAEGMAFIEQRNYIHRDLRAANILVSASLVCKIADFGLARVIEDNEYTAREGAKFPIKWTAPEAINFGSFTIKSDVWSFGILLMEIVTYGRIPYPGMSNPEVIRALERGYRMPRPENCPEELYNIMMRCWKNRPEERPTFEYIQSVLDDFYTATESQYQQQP

[6] = target: T4, Serine/threonine-protein kinase PLK4 (Homo sapiens) (UniProt O00444); experiment: Inhibition of human recombinant PLK4 at 40 nM related to control ULK1
T4 sequence (whole entry): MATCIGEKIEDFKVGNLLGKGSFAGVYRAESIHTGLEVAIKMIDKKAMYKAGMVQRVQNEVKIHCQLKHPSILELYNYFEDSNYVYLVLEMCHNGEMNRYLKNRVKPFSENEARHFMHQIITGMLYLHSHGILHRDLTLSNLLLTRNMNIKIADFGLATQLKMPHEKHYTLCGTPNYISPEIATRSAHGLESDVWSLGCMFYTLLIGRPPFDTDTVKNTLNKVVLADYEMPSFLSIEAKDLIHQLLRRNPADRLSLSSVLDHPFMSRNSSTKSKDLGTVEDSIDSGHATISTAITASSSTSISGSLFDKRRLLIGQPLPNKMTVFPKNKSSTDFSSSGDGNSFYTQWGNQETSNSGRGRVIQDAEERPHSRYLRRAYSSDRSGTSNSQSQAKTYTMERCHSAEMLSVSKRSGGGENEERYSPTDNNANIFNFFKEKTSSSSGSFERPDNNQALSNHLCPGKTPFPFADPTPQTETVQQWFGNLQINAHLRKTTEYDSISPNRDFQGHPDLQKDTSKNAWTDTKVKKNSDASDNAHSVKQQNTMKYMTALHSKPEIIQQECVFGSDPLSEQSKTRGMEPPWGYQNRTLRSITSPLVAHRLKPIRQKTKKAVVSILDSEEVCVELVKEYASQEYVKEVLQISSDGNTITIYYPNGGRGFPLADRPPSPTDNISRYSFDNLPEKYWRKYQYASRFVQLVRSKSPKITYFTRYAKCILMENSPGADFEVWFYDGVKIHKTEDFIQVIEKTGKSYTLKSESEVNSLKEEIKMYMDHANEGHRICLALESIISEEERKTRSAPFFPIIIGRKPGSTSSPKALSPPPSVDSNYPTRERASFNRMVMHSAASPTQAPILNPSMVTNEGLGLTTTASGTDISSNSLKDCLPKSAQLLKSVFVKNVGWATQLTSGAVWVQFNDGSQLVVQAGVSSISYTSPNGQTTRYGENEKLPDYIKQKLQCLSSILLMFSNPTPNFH

[7] = target: MAP kinase-activated protein kinase 2 (Homo sapiens) (UniProt P49137); experiment: Inhibition of human recombinant MAPKAPK2 at 40 nM related to control ULK1
Sequence of MAP kinase-activated protein kinase 2 (Homo sapiens) (P49137 whole entry, looked up): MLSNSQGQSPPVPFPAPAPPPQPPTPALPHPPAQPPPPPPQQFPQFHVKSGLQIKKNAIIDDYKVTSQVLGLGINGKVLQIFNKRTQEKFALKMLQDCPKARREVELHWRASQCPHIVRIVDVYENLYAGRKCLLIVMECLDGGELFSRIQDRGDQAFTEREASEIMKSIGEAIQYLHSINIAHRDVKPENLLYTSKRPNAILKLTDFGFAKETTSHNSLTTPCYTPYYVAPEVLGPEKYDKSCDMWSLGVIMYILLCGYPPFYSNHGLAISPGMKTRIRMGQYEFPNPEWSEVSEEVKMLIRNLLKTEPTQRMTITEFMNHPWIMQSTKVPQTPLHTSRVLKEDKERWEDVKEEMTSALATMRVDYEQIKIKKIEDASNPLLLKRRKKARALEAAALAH

- inhibition [1]: 7%
- fold change (FC) [2]: 0.04
- fold change (FC) [3]: 0.07
SMILES: CNC(=O)c1ccccc1Oc1nc(Nc2cc(OC)c(OC)c(OC)c2)ncc1Br

- inhibition [4]: 36%
- inhibition [5]: 26%
SMILES: CC(C)[C@H](NC(=O)c1cc(-c2cnn3cc(-c4ccc(OCCN5CCCCC5)cc4)cnc23)cs1)C(F)(F)F

- fold change (FC) [6]: 0.1
- fold change (FC) [7]: 0
SMILES: O=C(N[C@@H](C1CC1)C(F)(F)F)c1cc(-c2cnn3cc(-c4ccc(F)cc4)cnc23)cs1

Source: ChEMBL document CHEMBL5653631, “A Potent and Selective ULK1 Inhibitor Suppresses Autophagy and Sensitizes Cancer Cells to Nutrient Stress” (iScience, 2018)
